Test system: HEK-293T
Test: Multiplex assay against HEK293T;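 on Population Tubulin-Different-Phenotype (%): share of the cells with healthy nuclei that show this phenotype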
Assay type: toxicity, cell-based
Conditions: human
Outline: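 Imaging took place on a CQ1 microscope at 37°C and 5% CO2 once compound had been added to live cells stained at seeding with Hoechst33342, BioTracker Green Microtubule Cytoskeleton Dye, MitoTracker Red and Annexin V Alexa Fluor 680. CellPathfinder machine-learning gating classed cells as Hoechst high-intensity objects or normal cells, classed normal cells as having healthy, pyknosed or fragmented nuclei, and classed pyknosed cells as mitotic or apoptotic. Tubulin, mitochondrial-mass and membrane-permeability phenotypes are per cents of the healthy-nucleus cells.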

[1] = 12 h, 1 µM, compound concentration 1 uM, replicate 1
[2] = 12 h, 1 µM, compound concentration 1 uM, replicate 2
[3] = 12 h, 10 µM, compound concentration 10 uM, replicate 1
[4] = 12 h, 10 µM, compound concentration 10 uM, replicate 2
[5] = 24 h, 1 µM, compound concentration 1 uM, replicate 1
[6] = 24 h, 1 µM, compound concentration 1 uM, replicate 2
[7] = 24 h, 10 µM, compound concentration 10 uM, replicate 1
[8] = 24 h, 10 µM, compound concentration 10 uM, replicate 2
[9] = 48 h, 1 µM, compound concentration 1 uM, replicate 1
[10] = 48 h, 1 µM, compound concentration 1 uM, replicate 2
[11] = 48 h, 10 µM, compound concentration 10 uM, replicate 1
[12] = 48 h, 10 µM, compound concentration 10 uM, replicate 2

CCc1cc2c(cc1CC)CC(NC[C@H](O)c1ccc(O)c3[nH]c(=O)ccc13)C2 [INDACATEROL]
Population Apoptotic (%) [1]: 48% | Population Fragmented Nuclei (%) [1]: 10% | Population Healthy Nuclei (%) [1]: 47% | Population Hoechst High Intensity Objects (%) [1]: 16% | Population Membrane Permeable-Phenotype (%) [1]: 4% | Population Mitochondria Different-Phenotype (%) [1]: 74% | Population Mitotic Cells (%) [1]: 51% | Population Normal (%) [1]: 83% | Population Pyknosed Nuclei (%) [1]: 42% | Population Tubulin-Different-Phenotype (%) [1]: 53% | Total Cell Count [1]: 240 | Population Apoptotic (%) [2]: 6% | Population Fragmented Nuclei (%) [2]: 8% | Population Healthy Nuclei (%) [2]: 36% | Population Hoechst High Intensity Objects (%) [2]: 3% | Population Membrane Permeable-Phenotype (%) [2]: 10% | Population Mitochondria Different-Phenotype (%) [2]: 50% | Population Mitotic Cells (%) [2]: 93% | Population Normal (%) [2]: 96% | Population Pyknosed Nuclei (%) [2]: 55% | Population Tubulin-Different-Phenotype (%) [2]: 51% | Total Cell Count [2]: 228 | Population Apoptotic (%) [3]: 93% | Population Fragmented Nuclei (%) [3]: 19% | Population Healthy Nuclei (%) [3]: 12% | Population Hoechst High Intensity Objects (%) [3]: 30% | Population Membrane Permeable-Phenotype (%) [3]: 0% | Population Mitochondria Different-Phenotype (%) [3]: 61% | Population Mitotic Cells (%) [3]: 6% | Population Normal (%) [3]: 69% | Population Pyknosed Nuclei (%) [3]: 67% | Population Tubulin-Different-Phenotype (%) [3]: 61% | Total Cell Count [3]: 204 | Population Apoptotic (%) [4]: 82% | Population Fragmented Nuclei (%) [4]: 8% | Population Healthy Nuclei (%) [4]: 17% | Population Hoechst High Intensity Objects (%) [4]: 12% | Population Membrane Permeable-Phenotype (%) [4]: 3% | Population Mitochondria Different-Phenotype (%) [4]: 90% | Population Mitotic Cells (%) [4]: 17% | Population Normal (%) [4]: 87% | Population Pyknosed Nuclei (%) [4]: 74% | Population Tubulin-Different-Phenotype (%) [4]: 87% | Total Cell Count [4]: 215 | Population Apoptotic (%) [5]: 48% | Population Fragmented Nuclei (%) [5]: 10% | Population Healthy Nuclei (%) [5]: 57% | Population Hoechst High Intensity Objects (%) [5]: 16% | Population Membrane Permeable-Phenotype (%) [5]: 4% | Population Mitochondria Different-Phenotype (%) [5]: 70% | Population Mitotic Cells (%) [5]: 52% | Population Normal (%) [5]: 83% | Population Pyknosed Nuclei (%) [5]: 32% | Population Tubulin-Different-Phenotype (%) [5]: 43% | Total Cell Count [5]: 279 | Population Apoptotic (%) [6]: 22% | Population Fragmented Nuclei (%) [6]: 7% | Population Healthy Nuclei (%) [6]: 55% | Population Hoechst High Intensity Objects (%) [6]: 2% | Population Membrane Permeable-Phenotype (%) [6]: 3% | Population Mitochondria Different-Phenotype (%) [6]: 42% | Population Mitotic Cells (%) [6]: 77% | Population Normal (%) [6]: 97% | Population Pyknosed Nuclei (%) [6]: 37% | Population Tubulin-Different-Phenotype (%) [6]: 55% | Total Cell Count [6]: 282 | Population Apoptotic (%) [7]: 98% | Population Fragmented Nuclei (%) [7]: 22% | Population Healthy Nuclei (%) [7]: 11% | Population Hoechst High Intensity Objects (%) [7]: 33% | Population Membrane Permeable-Phenotype (%) [7]: 6% | Population Mitochondria Different-Phenotype (%) [7]: 50% | Population Mitotic Cells (%) [7]: 1% | Population Normal (%) [7]: 66% | Population Pyknosed Nuclei (%) [7]: 65% | Population Tubulin-Different-Phenotype (%) [7]: 50% | Total Cell Count [7]: 213 | Population Apoptotic (%) [8]: 95% | Population Fragmented Nuclei (%) [8]: 5% | Population Healthy Nuclei (%) [8]: 20% | Population Hoechst High Intensity Objects (%) [8]: 15% | Population Membrane Permeable-Phenotype (%) [8]: 2% | Population Mitochondria Different-Phenotype (%) [8]: 97% | Population Mitotic Cells (%) [8]: 4% | Population Normal (%) [8]: 84% | Population Pyknosed Nuclei (%) [8]: 74% | Population Tubulin-Different-Phenotype (%) [8]: 89% | Total Cell Count [8]: 219 | Population Apoptotic (%) [9]: 43% | Population Fragmented Nuclei (%) [9]: 12% | Population Healthy Nuclei (%) [9]: 72% | Population Hoechst High Intensity Objects (%) [9]: 9% | Population Membrane Permeable-Phenotype (%) [9]: 0% | Population Mitochondria Different-Phenotype (%) [9]: 45% | Population Mitotic Cells (%) [9]: 56% | Population Normal (%) [9]: 90% | Population Pyknosed Nuclei (%) [9]: 14% | Population Tubulin-Different-Phenotype (%) [9]: 33% | Total Cell Count [9]: 393 | Population Apoptotic (%) [10]: 22% | Population Fragmented Nuclei (%) [10]: 7% | Population Healthy Nuclei (%) [10]: 73% | Population Hoechst High Intensity Objects (%) [10]: 7% | Population Membrane Permeable-Phenotype (%) [10]: 5% | Population Mitochondria Different-Phenotype (%) [10]: 17% | Population Mitotic Cells (%) [10]: 77% | Population Normal (%) [10]: 92% | Population Pyknosed Nuclei (%) [10]: 18% | Population Tubulin-Different-Phenotype (%) [10]: 49% | Total Cell Count [10]: 448 | Population Apoptotic (%) [11]: 91% | Population Fragmented Nuclei (%) [11]: 29% | Population Healthy Nuclei (%) [11]: 2% | Population Hoechst High Intensity Objects (%) [11]: 35% | Population Membrane Permeable-Phenotype (%) [11]: 25% | Population Mitochondria Different-Phenotype (%) [11]: 25% | Population Mitotic Cells (%) [11]: 8% | Population Normal (%) [11]: 64% | Population Pyknosed Nuclei (%) [11]: 67% | Population Tubulin-Different-Phenotype (%) [11]: 0% | Total Cell Count [11]: 209 | Population Apoptotic (%) [12]: 98% | Population Fragmented Nuclei (%) [12]: 9% | Population Healthy Nuclei (%) [12]: 17% | Population Hoechst High Intensity Objects (%) [12]: 17% | Population Membrane Permeable-Phenotype (%) [12]: 6% | Population Mitochondria Different-Phenotype (%) [12]: 96% | Population Mitotic Cells (%) [12]: 1% | Population Normal (%) [12]: 82% | Population Pyknosed Nuclei (%) [12]: 73% | Population Tubulin-Different-Phenotype (%) [12]: 96% | Total Cell Count [12]: 214

Reference: ChEMBL document CHEMBL4689842, “EUbOPEN Chemogenomics Library wave 1” (2021)
